Assay results as given in ChEMBL document CHEMBL4017532, “Multifunctional Hybrid Compounds Derived from 2-(2,5-Dioxopyrrolidin-1-yl)-3-methoxypropanamides with Anticonvulsant and Antinociceptive Properties” (J Med Chem, 2017).

What was measured:
Mus musculus [1] = assay: Anticonvulsant activity in Albino Swiss CD-1 mouse assessed as protection against maximal electroshock-induced seizures by measuring time to peak effect at 100 mg/kg, ip pretreated up to 2 hrs followed by 50 Hz current induction for […]; format: functional
Mus musculus [2] = assay: Protection index, ratio of TD50 for neurotoxicity in ip dosed Albino Swiss CD-1 mouse to ED50 for ip dosed Albino Swiss CD-1 mouse model of 6 Hz-induced siezures
In short: (§1)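 Acute neurological toxicity after ip dosing (1% Tween 80 suspension) was assessed in the mouse chimney test. TD50 with 95% confidence limits was derived by probit analysis. Protective index is TD50 from the chimney test divided by ED50 from the MES, scPTZ or 6 Hz test.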

Mus musculus [3] = assay: Anticonvulsant activity in Albino Swiss CD-1 mouse assessed as protection against 6 Hz current-induced seizure at 100 mg/kg, ip pretreated up to 2 hrs followed by 6 Hz current induction for 3 secs relative to control; format: functional
Mus musculus [4] = assay: Anticonvulsant activity in ip dosed Albino Swiss CD-1 mouse assessed as protection against 32 mA current-induced seizure treated up to 2 hrs prior to 6-Hz current induction measured at time to peak effect; format: functional; details: Swiss CD-1, ip
[5] = Neurotoxicity in ip dosed Albino Swiss CD-1 mouse assessed as induction of motor impairment measured up to 60 secs by chimney test; format: toxicity, organism-based; details: in vivo; in short: as §1
Mus musculus [6] = assay: Anticonvulsant activity in ip dosed Albino Swiss CD-1 mouse assessed as protection against maximal electroshock-induced seizures pretreated up to 2 hrs followed by 50 Hz current induction for […] measured at time to peak effect; format: functional; details: Swiss CD-1, ip
Mus musculus [7] = assay: Protection index, ratio of TD50 for neurotoxicity in ip dosed Albino Swiss CD-1 mouse to ED50 for ip dosed maximal electroshock induced seizure Albino Swiss CD-1 mouse; in short: as §1
Mus musculus [8] = assay: Anticonvulsant activity in Albino Swiss CD-1 mouse assessed as protection against maximal electroshock-induced seizures at 100 mg/kg, ip pretreated up to 2 hrs followed by 50 Hz current induction for […] relative to control; format: functional
Mus musculus [9] = assay: Anticonvulsant activity in Albino Swiss CD-1 mouse assessed as protection against 6 Hz current-induced seizure at 100 mg/kg, ip pretreated up to 0.5 hrs followed by 6 Hz current induction for 3 secs relative to control; format: functional
[10] = Retention time of the compound by LC-MS method
Liver = assay: Drug level in human liver microsomes treated with 1-{1-[4-(3-Chlorophenyl)piperazin-1-yl]-3-methoxy-1-oxopropan-2-yl}pyrrolidine-2,5-dione preincubated for 5 mins followed by NADPH addition measured after 2 hrs by LC-MS method; format: ADME, microsome

## COCC(C(=O)N1CCN(C)CC1)N1C(=O)CCC1=O (centres undefined)
Mus musculus [1]
  Time: 0.25 h
Mus musculus [2]
  Ratio TD50/ED50: >7.3
Mus musculus [3]
  Activity: <=75%
Mus musculus [4]
  ED50: 68.2 mg/kg
[5]
  TD50 at 1 min: > 500 mg/kg

## COCC(C(=O)N1CCN(c2ccc(Cl)cc2)CC1)N1C(=O)CCC1=O (centres undefined)
Mus musculus [1]
  Time: 0.25 to 1 h
Mus musculus [2]
  Ratio TD50/ED50: 2.4 - 4.6
Mus musculus [3]
  Activity: <=75%
Mus musculus [4]
  ED50: 45.5 to 77 mg/kg
[5]
  TD50 at 1 min: 180 to 208 mg/kg

## COCC(C(=O)N1CCN(c2cccc(Cl)c2Cl)CC1)N1C(=O)CCC1=O (centres undefined)
Mus musculus [1]
  Time: 0.25 to 0.5 h
Mus musculus [2]
  Ratio TD50/ED50: 4.8 - 5.9
Mus musculus [3]
  Activity: <=75%
Mus musculus [4]
  ED50: 38 to 54.7 mg/kg
[5]
  TD50 at 1 min: 224 to 261 mg/kg

## COCC(C(=O)N1CCN(c2ccc(C)cc2)CC1)N1C(=O)CCC1=O (centres undefined)
Mus musculus [1]
  Time: 0.25 h
Mus musculus [2]
  Ratio TD50/ED50: 9.6
Mus musculus [3]
  Activity: <=75%
Mus musculus [4]
  ED50: 21.1 mg/kg
[5]
  TD50 at 1 min: 204 mg/kg

## CC[C@@H](C(N)=O)N1CCCC1=O [LEVETIRACETAM]
Mus musculus [1]
  Time: 1 h
Mus musculus [6]
  ED50: > 500 mg/kg
Mus musculus [2]
  Ratio TD50/ED50: >33.8
[5]
  TD50 at 1 min: > 500 mg/kg

## COC[C@@H](C(=O)N1CCN(c2ccc(C(F)(F)F)cc2)CC1)N1C(=O)CCC1=O
Mus musculus [1]
  Time: 0.25 to 0.5 h
Mus musculus [6]
  ED50: > 120 mg/kg
Mus musculus [2]
  Ratio TD50/ED50: 5 - 6.4
Mus musculus [4]
  ED50: 37.9 to 49.2 mg/kg
[5]
  TD50 at 1 min: 243 to 246 mg/kg

## COC[C@@H](NC(C)=O)C(=O)NCc1ccccc1 [LACOSAMIDE]
Mus musculus [1]
  Time: 0.5 h
Mus musculus [6]
  ED50: 9.4 mg/kg
Mus musculus [7]
  Ratio TD50/ED50: 3.6
Mus musculus [2]
  Ratio TD50/ED50: 5.3
Mus musculus [4]
  ED50: 6.4 mg/kg
[5]
  TD50 at 1 min: 33.7 mg/kg

## COCC(C(=O)N1CCN(c2ccc(F)cc2)CC1)N1C(=O)CCC1=O (centres undefined)
Mus musculus [1]
  Time: 0.25 h
Mus musculus [2]
  Ratio TD50/ED50: 4.3
Mus musculus [3]
  Activity: <=75%
Mus musculus [4]
  ED50: 71.4 mg/kg
[5]
  TD50 at 1 min: 306 mg/kg

## COCC(C(=O)N1CCN(c2cccc(C)c2)CC1)N1C(=O)CCC1=O (centres undefined)
Mus musculus [1]
  Time: 0.25 h
Mus musculus [2]
  Ratio TD50/ED50: 4.5
Mus musculus [8]
  Activity: <=75%
Mus musculus [3]
  Activity: <=75%
Mus musculus [4]
  ED50: 47.7 mg/kg
[5]
  TD50 at 1 min: 213 mg/kg

## O=C(C(CO)N1C(=O)CCC1=O)N1CCN(c2ccc(C(F)(F)F)cc2)CC1 (centres undefined)
Mus musculus [9]
  Efficacy: 50%

## COCC(C(=O)N1C=CN(c2cccc(Cl)c2)CC1)N1C(=O)CCC1=O (centres undefined)
[10]
  Retention time: 6.04 min
Liver
  Drug metabolism: Metabolite_Detected
